In PMC4567406 (Journal of medicinal chemistry, 2015):
“Also recorded” adds a separate entry of the source. Values belong to the molecule of their own block, whether it stands above or below them.

Experiments:
[1] = test system: HT1080 cells (IDH1 R132C); assay: Histone lysine methylation levels, Western blot; type: cell-based, human; conditions: treated 4 days
Procedure, shortened: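 After 4 days of test-compound exposure, histones were extracted from treated and control HT1080 cells. Extracts were analysed by Western blot using antibodies to total human histone H3 and to specific methylated lysine marks.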

IDH1(R132H) [2] = target: T1, IDH1(R132H) (Homo sapiens, UniProt O75874, R132H); assay: Steady-state enzyme kinetic study; type: biochemical
[3] = test system: BT142 glioma cells with IDH1 R132H mutation; assay: Proliferation of glioma stem-like cells; type: cell-based; conditions: 14 days
[4] = test system: HT1080 cells (IDH1 R132C); assay: D2HG production inhibition in HT1080 cells; type: cell-based, human; conditions: treated 2 days (48h)
Procedure, shortened: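 HT1080 cells (10^5/well) grown in DMEM with 10% dialyzed FBS and exposed to increasing test-compound concentrations for 48h. Culture medium was collected, diluted with MeOH and centrifuged (20,000 rpm, 3 min). D2HG in the supernatant was quantified by HPLC-MS.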

IDH1(R132H) [5] = target: T1, IDH1(R132H); assay: Isothermal titration calorimetry; type: binding
[6] = test system: BXD-3752 glioma cells without an IDH1 mutation; assay: Proliferation of glioma stem-like cells; type: cell-based; conditions: BXD-3752, no IDH1 mutation, 14 days
IDH1(R132H) [7] = target: T1, IDH1(R132H); assay: IDH1; type: biochemical; conditions: for Fold less active than compound 4: IDH1(R132H) Ki compared with compound 4
Procedure, shortened: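 E. coli-expressed, column-purified IDH1(R132H) (100 nM) in 50 mM HEPES pH 7.5 with 4 mM MgCl2, 100 µM NADPH and graded inhibitor. After 5 min preincubation, 1 mM α-KG was added to start the reaction. NADPH consumption was read at 340 nm every 30 s. IC50s came from dose-response fits. Ki was derived by Cheng-Prusoff (Km 0.965 mM), or by Morrison tight-binding fitting when IC50 <1 µM. Values are means of ≥3 independent runs.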

[8] = test system: IDH1 mutated cancer cells; conditions: cited from earlier work
[9] = IDH1(R132H) 100 μM without NADPH, 298K
[10] = IDH1(R132H) 100 μM without NADPH, 298K, pH 7.4

T1 sequence (O75874 whole entry R132H): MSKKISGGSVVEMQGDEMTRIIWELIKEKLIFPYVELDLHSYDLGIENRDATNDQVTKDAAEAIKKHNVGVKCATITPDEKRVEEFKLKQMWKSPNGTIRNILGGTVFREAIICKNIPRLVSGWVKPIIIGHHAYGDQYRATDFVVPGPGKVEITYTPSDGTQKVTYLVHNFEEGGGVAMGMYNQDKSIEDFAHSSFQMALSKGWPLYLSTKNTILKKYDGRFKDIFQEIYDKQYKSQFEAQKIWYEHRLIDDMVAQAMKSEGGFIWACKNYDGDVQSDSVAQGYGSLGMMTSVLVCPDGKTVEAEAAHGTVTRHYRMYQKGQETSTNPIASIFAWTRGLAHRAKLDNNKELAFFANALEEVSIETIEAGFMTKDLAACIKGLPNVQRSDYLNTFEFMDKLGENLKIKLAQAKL

- Mode of action against the cofactor NADPH (IDH1(R132H) [2]; variable NADPH, Michaelis-Menten plot): noncompetitive
- Mode of action against the substrate α-KG (IDH1(R132H) [2]; variable α-KG, Lineweaver-Burk plot): competitive
- calculated ΔS of binding (IDH1(R132H) [5]; [9]): 95.0 J K^−1 mol^−1
- ΔG of binding (IDH1(R132H) [5]; [9]): -7.12 kcal/mol
- Ka (affinity constant) (IDH1(R132H) [5]; [10]): 168000 M⁻¹
- ΔH of binding (IDH1(R132H) [5]; [10]): -0.359 kcal/mol
- ΔH of binding (IDH1(R132H) [5]; IDH1(R132H) 133 μM in the presence of NADPH (300 μM)): -0.598 kcal/mol
SMILES: O=C1NC(=S)N/C1=C/c1ccc(=O)[nH]c1 [Compound 18]
- Effect on histone lysine methylation levels (H3K4me3, H3K4me2, H3K27me2, H4K20me2) [1]: significantly reduced methylation levels; also recorded: significantly reduce the methylation levels
- Effect on proliferation / neurosphere formation of glioma stem-like cells [3]: inhibited neurosphere formation; also recorded: significantly inhibit proliferation
- Effect on production of D2HG [4]: significantly reduced the production of D2HG; also recorded: significantly reduced amount of D2HG
- Effect on proliferation / neurosphere formation of glioma stem-like cells [6]: did not affect neurosphere formation; also recorded: did not have activity

- Inhibitory activity against IDH1(R132H) in words (IDH1(R132H) [7]): inactive
SMILES: NC1=N/C(=C/c2ccc(=O)[nH]c2)C(=O)N1 [Compound 39]

- Inhibitory activity against IDH1(R132H) in words (IDH1(R132H) [7]): Loss of activity
SMILES: O=C1NC(=S)N/C1=C/c1ccnc(Br)c1 [Compound 32]

- Inhibitory activity against IDH1(R132H) in words (IDH1(R132H) [7]): none of these compounds are active
SMILES: COc1ccc(/C=C2/NC(=S)N(CC(=O)O)C2=O)cn1 [Compound 19]

- Fold activity reduction compared to compound 16 (IDH1(R132H) [7]; IDH1(R132H) Ki compared with compound 16): 22 fold
SMILES: CN1C(=O)/C(=C\c2ccc(=O)[nH]c2)N(C)C1=S [Compound 41]

- Inhibitory activity against IDH1(R132H) in words (IDH1(R132H) [7]): completely lose the inhibitory activity
SMILES: CSC1=N/C(=C/c2ccc(=O)[nH]c2)C(=O)N1 [Compound 40]

- Inhibitory activity against IDH1(R132H) in words (IDH1(R132H) [7]): inactive
SMILES: COc1ccc(/C=C2/NC(=S)N(Cc3ccccc3)C2=O)cn1 [Compound 11]

- Inhibitory activity against IDH1(R132H) in words (IDH1(R132H) [7]): Complete loss of activity
SMILES: O=C1NC(=O)/C(=C\c2ccc(=O)[nH]c2)N1 [Compound 38]

- Inhibitory activity against IDH1(R132H) in words (IDH1(R132H) [7]): Complete loss of activity
SMILES: COc1ccc(/C=C2/NC(=O)NC2=O)cn1 [Compound 37]

- Inhibitory activity against IDH1(R132H) in words (IDH1(R132H) [7]): inactive
SMILES: O=C1/C(=C\c2cccnc2)NC(=S)N1Cc1ccccc1 [Compound 10]

More lines, now with the values behind:

SMILES: O=C1C(=Cc2ccc(O)c(O)c2)NC(=S)N1Cc1ccccc1 [Compound 4, 3-benzyl-5-(3,4-dihydroxybenzylidene)-2-thiohydantoin]
- Ki (IDH1(R132H) [7]): 4.7 µM

SMILES: COc1ccc(CN2C(=O)/C(=C\c3ccc(OC)c(OC)c3)NC2=S)cc1 [Compound 7]
- Inhibitory activity against IDH1(R132H) in words (IDH1(R132H) [7]): inactive

SMILES: O=C(O)CN1C(=O)/C(=C\c2ccc(=O)[nH]c2)NC1=S [Compound 20]
- Effect on histone lysine methylation levels (H3K4me3, H3K4me2, H3K27me2, H4K20me2) [1]: did not significantly affect histone methylation levels; also recorded: did not significantly reduce
- Effect on production of D2HG [4]: did not significantly reduce D2HG
- Inhibitory activity against IDH1(R132H) in words (IDH1(R132H) [7]): none of these compounds are active

SMILES: Cc1ccccc1C(C(=O)NC1CCCCC1)N(C(=O)Cn1ccnc1C)c1cccc(F)c1 (stereo not shown) [Compound 1, reference compound]
- Effect on proliferation / neurosphere formation of glioma stem-like cells [3]: inhibited neurosphere formation; also recorded: can inhibit growth
- Effect on proliferation of IDH1 mutated cancer cells [8]: can also inhibit proliferation
- Effect on proliferation / neurosphere formation of glioma stem-like cells [6]: did not affect neurosphere formation

SMILES: O=C1/C(=C\c2ccc(O)c(O)c2)NC(=S)N1c1ccccc1 [Compound 8]
- Fold less active than compound 4 (IDH1(R132H) [7]): ~ 3 fold

SMILES: COc1ccc(/C=C2/NC(=S)N(c3ccccc3)C2=O)cc1OC [Compound 6]
- Inhibitory activity against IDH1(R132H) in words (IDH1(R132H) [7]): inactive

SMILES: CN1C(=O)/C(=C\c2ccc(=O)[nH]c2)NC1=S [Compound 16]
- Effect on proliferation / neurosphere formation of glioma stem-like cells [3]: inhibited neurosphere formation; also recorded: significantly inhibit proliferation
- Effect on production of D2HG [4]: significantly reduced the production of D2HG; also recorded: significantly reduced amount of D2HG
- Effect on proliferation / neurosphere formation of glioma stem-like cells [6]: did not affect neurosphere formation; also recorded: did not have activity

SMILES: O=C1/C(=C\c2ccc(O)c(O)c2)NC(=S)N1Cc1ccc(O)cc1 [Compound 9]
- Fold less active than compound 4 (IDH1(R132H) [7]): ~ 3 fold
